In ChEMBL document CHEMBL1139507, “Application of phosphoramidate pronucleotide technology to abacavir leads to a significant enhancement of antiviral potency” (J Med Chem, 2005):
Values belong to the molecule of their own block, whether it stands above or below them.

How the values were obtained:
CCRF-CEM [1] = experiment: Intracellular concentration of metabolites (CBVDP) from 19-21 hrs in CEM cells after incubation with the compound (10 uM); format: functional, cell-based; conditions: Homo sapiens
How it was run: (§1)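 CEM T4 lymphocytes seeded at (2-4) × 10⁵ cells/mL in RPMI-1640 with 10% fetal calf serum, 2 mM L-glutamine, 0.075% NaHCO₃. They were exposed 24 h to 10 µM [³H]abacavir or 1.1 µM ³H-ProTide (5 µCi/5 mL), washed twice in cold medium, and extracted with cold methanol/water 60:40. Metabolites were separated by SAX HPLC, (NH₄)H₂PO₄ pH 5.0 gradient 0.005-0.30 M, with fractions by retention time in min. Results are pmol/10⁹ cells.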

[2] = system: Human immunodeficiency virus 1; experiment: Ratio of CC50 to that of EC50 against human immunodeficiency virus type 1 in CEM cells; format: functional, CCRF-CEM
Human alphaherpesvirus 1 [3] = experiment: Effective concentration against thymidine kinase deficient herpes simplex virus (HSV-1) in VMW-1837 strain; conditions: Human alphaherpesvirus 1, VMW-1837
CCRF-CEM [4] = experiment: Intracellular concentration of metabolites (CBVMP +alaninyl-ABCMP) from 11-13 hrs in CEM cells after incubation with the compound (10 uM); format: functional, cell-based; conditions: Homo sapiens; how it was run: as §1
C3H/3T3 = experiment: Cytostatic concentration required to inhibit C3H/3T3 cell proliferation; format: functional; conditions: Mus musculus
[5] = system: Human immunodeficiency virus 1; experiment: Effective concentration against human immunodeficiency virus type 1 in PBL cells; format: functional, organism-based; conditions: Human immunodeficiency virus 1, PBL
Human alphaherpesvirus 1 [6] = experiment: Effective concentration against thymidine kinase deficient herpes simplex virus (HSV-1) in B2006 strain; conditions: Human alphaherpesvirus 1, B2006
CCRF-CEM [7] = experiment: Intracellular concentration of metabolites (CBVTP) from 35-38 hrs in CEM cells after incubation with the compound (10 uM); format: functional, cell-based; conditions: Homo sapiens; how it was run: as §1
[8] = system: Moloney murine sarcoma virus; experiment: Effective concentration against murine moloney sarcoma virus in C3H/3T3 cells; format: functional, organism-based
[9] = system: Human immunodeficiency virus 1; experiment: Effective concentration against human immunodeficiency virus type 1 in CEM cells; format: functional, organism-based; conditions: Human immunodeficiency virus 1, CCRF-CEM
How it was run: (§2)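 HIV-1- and HIV-2-induced cytopathicity in CEM cell cultures, scored at day 4 by microscopic examination of virus-induced giant cell formation; EC50 = concentration inhibiting cytopathicity by 50%.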

Human alphaherpesvirus 2 = experiment: Effective concentration against thymidine kinase competent herpes simplex virus (HSV-2) in […]
[10] = system: Human immunodeficiency virus 2; experiment: Ratio of CC50 to that of EC50 against human immunodeficiency virus type 2 in CEM cells; format: functional, CCRF-CEM
Human alphaherpesvirus 1 [11] = experiment: Effective concentration against thymidine kinase competent herpes simplex virus (HSV-1) in […]; format: functional, organism-based
How it was run: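 Confluent HEL cell cultures inoculated with 100 CCID50 of HSV-1 (KOS), HSV-2 (G) or HSV-1 TK- (B2006, VMW-1837); after 1 h adsorption, residual virus removed and cells incubated with varying compound concentrations; cytopathicity recorded once complete in virus controls; EC50 = concentration inhibiting HSV-induced cytopathicity by 50%.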

HepG2 = experiment: Cytostatic concentration required to inhibit Hep G2.2.15 cell proliferation; format: functional, Homo sapiens; conditions: Homo sapiens, HepG2
How it was run: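 Growth inhibition of HepG2 2.2.15 human hepatoma cells (constitutively HBV-producing) measured; CC50 = 50% cytostatic concentration.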

[12] = Time of maximum concentration was observed in monkey after oral dosage; format: ADME, organism-based; conditions: cercopithecidae, in vivo
How it was run: (§3)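 Female cynomolgus monkeys (three, 2.0-3.2 kg) received the succinate salt at 11.5 mg/kg (17.3 µmol/kg), 2.3 mg/mL in 10% DMSO/90% saline, 5 mL/kg, iv on day 1 and orally on day 8 (1-week washout); fasted overnight to ~4 h postdose. Serial plasma to 24 h, acetonitrile deproteination, LC/MS/MS of prodrug, alaninyl-ABC-MP, ABC-MP, ABC, CBV; noncompartmental analysis.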

HEL = experiment: Cytostatic concentration required to inhibit HEL cell proliferation; format: functional; conditions: Homo sapiens
How it was run: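 HEL cell proliferation measured in presence of compound; CC50 = 50% cytostatic concentration inhibiting HEL cell proliferation by 50%.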

CCRF-CEM [13] = experiment: Intracellular concentration of metabolites (ABCMP) from 6-8 hrs in CEM cells after incubation with the compound (10 uM); format: functional, cell-based; conditions: Homo sapiens; how it was run: as §1
[14] = system: Human immunodeficiency virus 2; experiment: Effective concentration against human immunodeficiency virus type 2 (ROD) in CEM cells; format: functional, organism-based; conditions: Human immunodeficiency virus 2, CCRF-CEM; how it was run: as §2
CCRF-CEM [15] = experiment: Cytostatic concentration required to inhibit CEM cell proliferation; format: functional; conditions: Homo sapiens
Hepatitis B virus = experiment: Effective concentration against hepatitis B virus in Hep G2.2.15 cells; format: functional, organism-based; conditions: HepG2 2.2.15
How it was run: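 Anti-HBV activity assayed in HepG2 2.2.15 human hepatoma cells, which constitutively produce HBV; EC50 = 50% effective concentration.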

[16] = Terminal elimination half-life in monkey after intravenous dosage; NA=not applicable; format: ADME, organism-based; conditions: cercopithecidae, in vivo; how it was run: as §3
[17] = Area under the plasma concentration-time curve in monkey after intravenous dosage; format: ADME; conditions: cercopithecidae; how it was run: as §3
CCRF-CEM [18] = experiment: Intracellular concentration of metabolites (ABC + proABC + CBV) from 2-3 hrs in CEM cells after incubation with the compound (10 uM); format: functional, cell-based; conditions: Homo sapiens; how it was run: as §1
[19] = Area under the plasma concentration-time curve in monkey after peroral dosage; format: ADME; conditions: cercopithecidae, po; how it was run: as §3
[20] = Total plasma clearance in monkey after administration of intravenous dosage; (n=3); format: ADME, organism-based; conditions: cercopithecidae; how it was run: as §3
[21] = Terminal elimination half-life in monkey after administration of intravenous dosage; format: ADME, organism-based; conditions: cercopithecidae, in vivo; how it was run: as §3
[22] = Area under the plasma concentration-time curve in monkey after administration of intravenous dosage; format: ADME; conditions: cercopithecidae; how it was run: as §3
[23] = Apparent half life value in monkey after oral dosage; format: ADME, organism-based; conditions: cercopithecidae, in vivo, read-out: T1/2 app (converted); how it was run: as §3
[24] = Oral bioavailability in monkey after oral dosage; format: ADME, organism-based; conditions: cercopithecidae, in vivo; how it was run: as §3

Compound: Nc1nc(NC2CC2)c2ncn([C@H]3C=C[C@@H](COP(=O)(O)O)C3)c2n1
- Concentration (pmol/10E9 cells) (CCRF-CEM [1]): 3490
- SI [2]: 190
- EC50 (Human alphaherpesvirus 1 [3]): 20 µM
- Concentration (pmol/10E9 cells) (CCRF-CEM [4]): 12400
- CC50 (C3H/3T3): > 4 µM
- EC50 [5]: 0.008 µM
- EC50 (Human alphaherpesvirus 1 [6]): 20 µM
- Concentration (pmol/10E9 cells) (CCRF-CEM [7]): 3020
- EC50 [8]: 1.6 µM
- EC50 [9]: 0.07 µM
- EC50 (Human alphaherpesvirus 2): 20 µM
- SI [10]: 150
- EC50 (Human alphaherpesvirus 1 [11]): 20 µM
- CC50 (HepG2): 17 µM
- Tmax [12]: 78 min
- CC50 (HEL): 110 µM
- Concentration (pmol/10E9 cells) (CCRF-CEM [13]): 280
- EC50 [14]: 0.09 µM
- CC50 (CCRF-CEM [15]): 13 µM
- EC50 (Hepatitis B virus): 0.55 µM
- T1/2 [16]: Not Active
- AUC [17]: 0.4 µM·h
- Concentration (pmol/10E9 cells) (CCRF-CEM [18]): 5000

- AUC [19]: 0.7 µM·h
- clearance [20]: 113 mL/min/kg
- half-life [21]: 6.6 min
- AUC [22]: 2.7 µM·h
- half-life [23]: 24 min
- Tmax [12]: 48 min
- bioavailability [24]: 22%
Compound: CCOC(=O)[C@H](C)NP(=O)(OC[C@@H]1C=C[C@H](n2cnc3c(NC4CC4)nc(N)nc32)C1)Oc1ccccc1 (stereo not given in full)
